{"source": "paper PMC6778631", "about": "(Cancer Science, 2019)", "key": {"[1]": {"test_system": "TF‐1/IDH2‐R140Q cells", "assay": "Cell proliferation assay", "type": "cell-based, human", "details": "7 d + 7 d without hGM-CSF"}, "[2]": {"target": "T1, IDH2‐WT (Homo sapiens, UniProt P48735)", "T1 sequence (P48735 40-452)": "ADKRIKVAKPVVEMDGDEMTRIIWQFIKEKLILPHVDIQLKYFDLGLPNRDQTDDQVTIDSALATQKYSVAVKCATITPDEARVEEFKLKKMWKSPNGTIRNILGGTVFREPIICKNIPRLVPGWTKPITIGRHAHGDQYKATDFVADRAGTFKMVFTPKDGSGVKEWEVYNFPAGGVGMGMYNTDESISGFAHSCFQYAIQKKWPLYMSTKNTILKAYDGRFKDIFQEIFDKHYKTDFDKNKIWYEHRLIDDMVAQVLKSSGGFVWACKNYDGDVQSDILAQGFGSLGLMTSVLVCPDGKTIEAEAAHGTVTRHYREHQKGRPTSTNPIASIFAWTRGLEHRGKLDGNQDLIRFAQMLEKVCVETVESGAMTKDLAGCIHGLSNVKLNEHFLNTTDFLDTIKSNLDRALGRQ", "assay": "Cell-based enzyme assay, lysates of U-87 MG/IDH2-WT cells", "type": "biochemical"}, "[3]": {"test_system": "TF‐1/IDH2‐R172K cells", "assay": "Erythroid differentiation under EPO, HBG mRNA by qRT-PCR", "type": "cell-based, human", "details": "7 d + 7 d EPO"}, "[4]": {"test_system": "TF‐1/IDH2‐R140Q cells", "assay": "Cell-based inhibition of 2-HG production", "details": "Homo sapiens, 72 h, read-out: IC50, anti-2-HG activity"}, "[5]": {"target": "IDH1‐WT (Homo sapiens, UniProt O75874)", "sequence (O75874 whole entry)": "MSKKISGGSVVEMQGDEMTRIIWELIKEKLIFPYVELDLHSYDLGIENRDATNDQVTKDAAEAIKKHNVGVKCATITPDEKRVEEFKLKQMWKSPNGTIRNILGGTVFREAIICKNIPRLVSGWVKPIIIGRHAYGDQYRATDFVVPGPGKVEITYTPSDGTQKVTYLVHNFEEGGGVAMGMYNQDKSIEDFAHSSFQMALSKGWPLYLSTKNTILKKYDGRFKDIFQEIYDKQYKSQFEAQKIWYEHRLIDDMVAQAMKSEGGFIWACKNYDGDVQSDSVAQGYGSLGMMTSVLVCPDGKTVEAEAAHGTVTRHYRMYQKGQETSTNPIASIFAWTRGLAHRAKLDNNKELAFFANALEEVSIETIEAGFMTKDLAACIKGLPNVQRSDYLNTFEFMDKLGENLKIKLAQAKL", "assay": "Cell-based enzyme assay, lysates of U-87 MG/IDH1-WT cells", "type": "biochemical"}, "[6]": {"target": "T2, IDH2‐R172K (Homo sapiens, UniProt P48735, R172K)", "T2 sequence (P48735 40-452 R172K)": "T1 sequence (P48735 40-452) with R133K", "assay": "Cell-based enzyme assay, lysates of U-87 MG/IDH2-R172K cells", "type": "biochemical"}, "[7]": {"target": "T3, IDH2‐R140Q‐Q316A (Homo sapiens, UniProt P48735, Q316A/R140Q)", "T3 sequence (P48735 40-452 R140Q/Q316A)": "T1 sequence (P48735 40-452) with R101Q, Q277A", "assay": "Cellular thermal shift assay in U-87 MG/IDH2-R140Q-Q316A cells", "type": "binding", "details": "1 h treatment"}, "[8]": {"test_system": "TF‐1/IDH2‐R140Q cells", "assay": "Erythroid differentiation under EPO, HBG mRNA by qRT-PCR", "type": "cell-based, human", "details": "7 d + 7 d EPO", "summary_of_the_method": "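TF-1 cells carrying doxycycline-inducible IDH2-R140Q got test compound for 7 d in RPMI-1640, 10% FBS, 2 ng/mL hGM-CSF. GM-CSF was then replaced by EPO (2 IU/mL) for another 7 d with compound present. HBG mRNA was measured in cell pellets by SYBR qRT-PCR, with GAPDH primers also used. Means ± SD of triplicates.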"}, "[9]": {"target": "T4, IDH2‐R140Q (Homo sapiens, UniProt P48735, R140Q)", "T4 sequence (P48735 40-452 R140Q)": "T1 sequence (P48735 40-452) with R101Q", "assay": "Cellular thermal shift assay in U-87 MG cells", "type": "binding", "details": "1 h treatment"}, "[10]": {"test_system": "U‐87 MG/IDH2‐R140Q cells", "assay": "Cell-based inhibition of 2-HG production", "details": "Homo sapiens, 72 h, read-out: Inhibition of 2-HG production"}, "[11]": {"target": "T5, wild‐type IDH2 (Homo sapiens, UniProt P48735)", "T5 sequence (P48735 40-452)": "T1 sequence (P48735 40-452)", "assay": "Cellular thermal shift assay in U-87 MG cells", "type": "binding", "details": "1 h treatment"}, "[12]": {"test_system": "TF‐1/IDH2‐R172K cells", "assay": "Cell-based inhibition of 2-HG production", "details": "Homo sapiens, 72 h, read-out: IC50, anti-2-HG activity"}, "[13]": {"target": "IDH1‐R132C (Homo sapiens, UniProt O75874, R132C)", "sequence (O75874 whole entry R132C)": "as the sequence (O75874 whole entry) above, with R132C counted along it", "assay": "Cell-based enzyme assay, lysates of U-87 MG/IDH1-R132C cells", "type": "biochemical"}, "[14]": {"target": "IDH1‐R132H (Homo sapiens, UniProt O75874, R132H)", "sequence (O75874 whole entry R132H)": "as the sequence (O75874 whole entry) above, with R132H counted along it", "assay": "Cell-based enzyme assay, lysates of U-87 MG/IDH1-R132H cells", "type": "biochemical"}, "[15]": {"target": "T4, IDH2‐R140Q", "assay": "Cell-based enzyme assay, lysates of U-87 MG/IDH2-R140Q cells", "type": "biochemical", "details": "IC50, inhibition of IDH2-R140Q enzymatic activity"}, "[16]": {"test_system": "TF‐1/IDH2‐R172K cells", "assay": "Cell proliferation assay", "type": "cell-based, human", "details": "7 d + 7 d without hGM-CSF"}, "[17]": {"target": "T2, IDH2‐R172K", "assay": "Cellular thermal shift assay in U-87 MG cells", "type": "binding", "details": "1 h treatment"}}, "note": "Positions count from the first letter of the chain named.", "data": [{"compound": "CC(C)(O)CNc1nc(Nc2ccnc(C(F)(F)F)c2)nc(-c2cccc(C(F)(F)F)n2)n1", "note": "[AG‐221, enasidenib]", "values": [{"measurement": "Effect on cell proliferation (MTT)", "setting": "[1]", "result": "did not significantly inhibit proliferation"}, {"measurement": "Inhibitory effect on IDH2-WT enzymatic activity", "setting": "[2]", "result": "no apparent inhibitory effects"}, {"measurement": "Effect on HBG levels (cell differentiation)", "setting": "[3]", "result": "increased HBG only in TF‐1/IDH2‐R140Q cells"}, {"measurement": "IC50", "setting": "[4]", "result": "24.7 ± 2.3", "unit": "nM"}, {"measurement": "Inhibitory effect on IDH1-WT enzymatic activity", "setting": "[5]", "result": "no apparent inhibitory effects"}, {"measurement": "IC50", "setting": "[6]", "result": "625 ± 146", "unit": "nM"}, {"measurement": "Thermal stabilization in U-87 MG/IDH2-R140Q-Q316A cells (CETSA)", "setting": "[7]", "result": "lost"}, {"measurement": "Effect on HBG levels (cell differentiation)", "setting": "[8]", "result": "increased HBG"}, {"measurement": "Thermal stabilization of IDH2-R140Q (CETSA)", "setting": "[9]", "result": "apparent thermal‐stabilization effect"}, {"measurement": "inhibition at 0.2 µM", "setting": "[10]", "result": 67.3, "unit": "%"}, {"measurement": "Thermal stabilization of wild-type IDH2 (CETSA)", "setting": "[11]", "result": "Neither TQ05310 nor AG‐221 stabilized"}, {"measurement": "IC50", "setting": "[12]", "result": "732 ± 331", "unit": "nM"}, {"measurement": "Inhibitory effect on IDH1-R132C enzymatic activity", "setting": "[13]", "result": "no apparent inhibitory effects"}, {"measurement": "Inhibitory effect on IDH1-R132H enzymatic activity", "setting": "[14]", "result": "no apparent inhibitory effects"}, {"measurement": "IC50", "setting": "[15]", "result": "229 ± 23.2", "unit": "nM"}, {"measurement": "Effect on cell proliferation (MTT)", "setting": "[16]", "result": "did not significantly inhibit proliferation"}, {"measurement": "Thermal stabilization of IDH2-R172K (CETSA)", "setting": "[17]", "result": "weak thermal‐stabilization effect"}]}]}
